Results taken from ChEMBL document CHEMBL1135577, “Synthesis and biological evaluation of structurally highly modified analogues of the antimitotic natural product curacin A” (J Med Chem, 2002).

Columns and labels:
[1] = biological target: Tubulin (Bos taurus); assay: Inhibition of tubulin polymerization of purified bovine brain tubulin
[2] = tested on: MCF7; assay: Tested for 50% growth inhibitory concentration by using MCF-7 cell lines.; assay type: functional; conditions: Homo sapiens
Summary of the method: (§1)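 Cultured human tumor cells were seeded at 500-2000 cells/well, allowed to attach for 48 h, then exposed continuously for 48 h to DMSO vehicle or agent at five concentrations (e.g., 50-0.08 μM, 10-0.016 μM or 1-0.0016 μM series), each in quadruplicate. A time-zero plate was included. Cell number was read by MTS/phenazine methanesulfonate at A490-A630. Values are means (N = 4 over 10 concentrations) ± SD.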

[3] = tested on: A2780; assay: Tested for colchicine binding inhibition, using human ovarian cancer cell lines (at 5 uM ); assay type: functional
Summary of the method: (§2)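 [3H]colchicine (5 μM) was incubated with 1 μM tubulin and agent (1-250 μM) or DMSO vehicle (5% v/v) at 30 °C for 15 min or 37 °C for 10 min, in 1 M monosodium glutamate, 0.1 M glucose-1-phosphate, 1 mM MgCl2, 1 mM GTP and 0.5 mg/mL BSA. Samples were filtered through DEAE-cellulose and counted by scintillation. Values are means (N = 9 over four concentrations) ± SD.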

[4] = tested on: PC-3; assay: 50% Growth inhibitory concentration by using PC -3 human prostate carcinoma cell lines (48h continuous exposure); assay type: functional; conditions: PC-3, 48 h
Summary of the method: as §1

[5] = tested on: 2008; assay: 50% Growth inhibitory concentration( GI 50 ) by using 2008 human ovarian carcinoma cell lines.; assay type: functional
Summary of the method: as §1

[6] = tested on: A2780; assay: Compound was tested for Tubulin polymerization inhibition by using human ovarian cancer cell lines.; assay type: functional
Summary of the method: (§3)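 Tubulin (10 μM final, 1 mg/mL) was preincubated with agent in DMSO (4% v/v final) and 0.8 M monosodium glutamate for 15 min at 30 °C, then cooled to 0 °C and GTP (0.4 mM final) added. Turbidity at 350 nm was followed for 20 min at 30 °C. […] Values are averages of two determinations.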

[7] = tested on: 2008; assay: Compound was tested for 50% growth inhibitory concentration by using human ovarian carcinoma cell lines (2008); assay type: functional
Summary of the method: as §1

[8] = tested on: PC-3; assay: Compound was tested for 50% growth inhibitory concentration by using human prostate carcinoma cell lines (PC -3); assay type: functional
Summary of the method: as §1

[9] = tested on: A2780; assay: Compound was tested for Tubulin polymerization inhibition by using human ovarian carcinoma cell lines.; assay type: functional
Summary of the method: as §3

[10] = tested on: MDA-MB-231; assay: Compound was tested for 50% Growth Inhibitory concentration by using MDA-MB-231 cell lines.; assay type: functional; conditions: Homo sapiens
Summary of the method: as §1

[11] = tested on: A2780; assay: Compound was tested for colchicine binding inhibition by using human ovarian carcinoma cell line (at 5 uM ); assay type: functional
Summary of the method: as §2

[12] = tested on: A2780; assay: Compound was tested for colchicine Binding Inhibition by using human ovarian carcinoma cell line (at 5 uM ); assay type: functional
Summary of the method: as §2

[13] = tested on: A2780; assay: Colchicine Binding Inhibition ( CBI ) by using human ovarian cancer cell lines at 5 uM, (values are mean of 9 over 4 concentrations +/- SD); assay type: functional
Summary of the method: (§4)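 [3H]-colchicine (5 μM, 2.3 TBq/mmol) and test agent (1–250 μM) or DMSO vehicle (5% v/v) were incubated with 1 μM purified tubulin at 30 °C for 15 min. The medium held 1 M monosodium glutamate, 0.1 M glucose-1-phosphate, 1 mM MgCl2, 1 mM GTP and 0.5 mg/mL BSA. Samples were filtered through DEAE-cellulose stacks, and […] was counted by scintillation. Values are means (N = 9 over four concentrations) ± SD.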

[14] = tested on: A2780; assay: Compound tested for colchicine Binding Inhibition by using human ovarian cancer cell line (at 5 uM ); assay type: functional
Summary of the method: as §4

[15] = tested on: MCF7; assay: Compound was tested for 50% Growth Inhibitory concentration against MCF-7 cell lines.; assay type: functional; conditions: Homo sapiens
Summary of the method: (§5)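 Cells (500–2000/well) attached and grew for 48 h, then received DMSO vehicle or agent at five-point 5-fold dilutions (from 50, 10 or 1 μM top) for 48 h, continuous exposure. A time-zero plate was included, and each concentration was run in quadruplicate. Cell number was read by MTS/phenazine methanesulfonate, A490 minus A630. Values are means (N = 4 over 10 concentrations) ± SD.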

[16] = tested on: MDA-MB-231; assay: Compound was tested for 50% Growth Inhibitory concentration by using MDA - MB231 human breast carcinoma cell lines.; assay type: functional
Summary of the method: as §5

[17] = tested on: A2780; assay: Percent of Tubulin polymerization inhibition by using human ovarian cancer cell lines at a concentration of 5 uM; assay type: functional
Summary of the method: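 Purified tubulin (10 μM final, 1 mg/mL) was preincubated 15 min at 30 °C with agent in DMSO (4% v/v final) and 0.8 M monosodium glutamate. Samples were chilled to 0 °C, and GTP was added (0.4 mM final). Turbidity at 350 nm was followed for 20 min after a rapid rise to 30 °C. Inhibition was scaled between vehicle without GTP (100%) and GTP plus vehicle (0%). Values are averages of two determinations.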

[18] = biological target: Tubulin (Bos taurus); assay: Ability to inhibit the GTP/glutamate-induced polymerization of tubulin

Row | Compound | IC50 [1] [nM] | GI50 [2] [nM] | inhibition at 5 µM [3] [%] | also measured
1 | C=CC[C@@H](CC/C(C)=C/C=C/CC/C=C\[C@@H]1CSC([C@@H]2C[C@@H]2C)=N1)OCC(F)(F)C(F)(F)C(F)(F)F | 5400 | > 10000 | 12 | 
2 | C=CC[C@@H](CC/C(C)=C/C=C/CC/C=C\c1csc([C@@H]2C[C@@H]2C)n1)OC | 740 | 300 | 74 | 
3 | COc1cc(CCCCCCCC(C)CCC(O)c2cccs2)cc(OC)c1OC (stereo not given) |  |  | < 10 | GI50 [4]: 21000 nM; GI50 [5]: 26000 nM; TPI [6]: 15%
4 | C=CCC1(CC/C(C)=C/C=C/CC/C=C\[C@@H]2CSC([C@@H]3C[C@@H]3C)=N2)OCCO1 | 780 | 30 | 92 | 
5 | C=CC[C@@H](CC/C(C)=C/C=C/CC/C=C\c1csc(C(C)(C)C)n1)OC |  |  | 38 | GI50 [4]: 240 nM; GI50 [5]: 300 nM; TPI [6]: 100%
6 | C=CC[C@@H](CC[C@@]1(C)C[C@@H]1[C@H]1C[C@@H]1CC/C=C\[C@@H]1COC([C@@H]2C[C@@H]2C)=N1)OC |  |  |  | GI50 [7]: 18000 nM; GI50 [8]: 49000 nM; TPI [9]: 59%; GI50 [10]: 18000 nM; inhibition at 5 µM [11]: < 10%
7 | C=CC[C@H](O)CC/C(C)=C/C=C/CC/C=C\C1CSC([C@@H]2C[C@@H]2C)=N1 (stereo not given in full) | 870 | 450 | 82 | 
8 | COc1cc(/C=C\CC/C=C/C=C(\C)CCC(O)c2cccs2)cc(OC)c1OC (stereo not given) |  |  | 39 | GI50 [5]: 280 nM; TPI [6]: >95%
9 | C=CC[C@@H](CC[C@@]1(C)C[C@@H]1[C@H]1C[C@@H]1CC/C=C\[C@@H]1CSC([C@@H]2C[C@@H]2C)=N1)OC |  |  |  | GI50 [7]: > 50000 nM; inhibition at 5 µM [12]: < 10%; GI50 [8]: > 50000 nM; TPI [9]: 0%; GI50 [10]: > 50000 nM
10 | C=CC[C@@H](CC/C(C)=C/C=C\CC/C=C\[C@@H]1CSC([C@@H]2C[C@@H]2C)=N1)OC [CURACIN B] | 820 | 320 | 56 | 
11 | C=CC[C@@H](CC/C(C)=C/C=C/CC/C=C\[C@H](CSC(=O)[C@@H]1C[C@@H]1C)NC(C)=O)OC | 1500 | 4200 | 9 | 
12 | C=CC[C@@H](CC/C(C)=C\C=C\CC/C=C\[C@@H]1CSC([C@@H]2C[C@@H]2C)=N1)OC [CURACIN C] | 2300 | 3600 | 10 | 
13 | C=CC[C@@H](CC/C(C)=C/C=C/CC/C=C\c1coc(C(C)(C)C)n1)OC |  |  | < 10 | GI50 [4]: > 50000 nM; GI50 [5]: > 50000 nM; TPI [6]: 51%
14 | C=CC[C@@H](CC/C(C)=C/C=C/CC/C=C\[C@H](CSC)NC(C)=O)OC | 3300 | 5200 | 12 | 
15 | C=CC[C@@H](CC/C(C)=C/C=C/CC/C=C\[C@@H]1CSC([C@@H]2C[C@@H]2C)=N1)OC [CURACIN A] | 720 |  |  | inhibition at 5 µM [13]: 78%; inhibition at 5 µM [14]: 94%; GI50 [4]: 50 nM; GI50 [5]: 35 nM; GI50 [15]: 40 nM; GI50 [16]: 96 nM; TPI [17]: 98%
16 | C=CC[C@H](CC/C(C)=C/C=C/CC/C=C\[C@@H]1CSC([C@@H]2C[C@@H]2C)=N1)OC | 670 | 180 | 56 | 
17 | COc1cc(/C=N\OC/C=C/C=C(\C)CCC(O)c2cccs2)cc(OC)c1OC (stereo not given) |  |  |  | GI50 [7]: 240 nM; IC50 [18]: 170 nM; inhibition at 5 µM [12]: 48%; GI50 [8]: 250 nM; TPI [9]: 100%; GI50 [10]: 120 nM
18 | C=CC[C@@H](CC/C(C)=C/C=C/CC/C=C\[C@H]1CSC([C@@H]2C[C@@H]2C)=N1)OC | 5500 | > 1000 | 3 | 
19 | CC(C)=C/C=C/CC/C=C\[C@@H]1CSC([C@@H]2C[C@@H]2C)=N1 | > 50000 |  |  | 
